Source: PubChem (several laboratories)
Shown are actives, neighbours in structure and some others; about 8.9% of the full set was active somewhere.
MT stabilizer = microtubule stabilizers in HeLa cells. HeLa tubulin immunostaining HCS, 24 h; share of cells brighter than vehicle mean+2SD. % tubulin-high responders, % at 10 µM. 0.83% of 200,000 active. AID 2205;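 active = plate Z-score above 3 for both tubulin-high and condensed-nucleus cell shares, with cell loss under 80%, at 10 µM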;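 note: anti alpha tubulin signal scored within the nucleus-defined area of each cell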
Dynein cargo inh = blocks dynein driven cargo transport along microtubules; 3617.4 mouse cells, GR-EGFP nuclear translocation imaging; test concentration mostly 20 µM; stimulated with dexamethasone, 1 µM; hits give low values; z-score, hits read low; 0.47% of 220,000 active;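 active = plate z-score of nuclear minus cytoplasmic receptor signal below a set negative limit, without overly bright fluorescence or cell loss, cut at about -3.5 in these data, passing the limit was not always enough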;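 note: z-score of nuclear minus cytoplasmic ring GR-EGFP intensity difference per well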
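Buffer or medium: tet-free, stripped-serum medium; Also added: dexamethasone, 1.0 µM final; Technique: high-content fluorescence imaging after fixation; Times: 48 h induction, 1 h compound, 30 min dex at 37 °C; Read-out: per-cell GR-EGFP intensity, nucleus versus surrounding cytoplasmic ring, well-averaged.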
Lmaj promast = Leishmania major promastigote growth inhibition. inhibition, % at 10 µM. Leishmania major promastigotes, resazurin fluorescence viability. 9% of 200,000 active; in the data active = inhibition above about 50%;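 note: promastigotes grown with compound for 44 hours at 28 °C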
HSV replic up = increases HSV replication in cells; HSV replication augmentation in cells, fold increase; maximum fold increase; 0.005% of 220,000 active; AID 1956; in the data active = maximum fold increase above about 1.5; inconclusive = no clear call, values can overlap the other calls; tested in PC3 cells
bCat nuc transl = alters nuclear translocation of beta-catenin in HeLa cells; immunofluorescence imaging; nuclear translocation activity, % at 5 µM; 0.3% of 190,000 active; AID 1665;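 active = nuclear translocation activity above 50% at 5 µM, with a well cell count of 50 or more; inconclusive = wells under 50 cells across six images, flagged as toxic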;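 note: per-cell ratio of nuclear to cytoplasmic median beta-catenin stain intensity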
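Test system: human HeLa cells, endogenous beta-catenin. Times: 24 h compound exposure, 37°C. Measured by: beta-catenin immunofluorescence imaging with DAPI.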
Each line names hits and unclear results; the compound was inactive in the other large screens.

O=C(O)c1ccc(N2CC3CC(C2)c2cccc(=O)n2C3)c(NC(=S)Nc2ccc(Cl)cc2Cl)c1 (stereo unspecified)	none
CCOC(=O)c1c(N)sc(C(=O)N(CC)CC)c1C	none
COc1ccc(S(=O)(=O)NCc2ccco2)cc1N(C)S(=O)(=O)c1ccccc1	Lmaj promast 59.5
Cc1ccc(NC(=O)COC(=O)c2cc(-c3cccs3)nn2-c2ccccc2)cc1[N+](=O)[O-]	none (no result: bCat nuc transl)
CN(C)CC(C)(C)CNC(=S)NCc1ccc2c(c1)OCO2	none
CCOc1cccc(/C=N/NC(=S)Nc2cc(S(=O)(=O)N3CCOCC3)ccc2N2CCOCC2)c1O	Lmaj promast 84.6
Clc1ccc2nc(-c3ccccn3)c(Nc3ccc4c(c3)OCO4)n2c1	Lmaj promast 100
COc1cccc(NC(=O)N(Cc2ccco2)C(C)c2cccs2)c1 (stereo unspecified)	Lmaj promast 61 (no result: bCat nuc transl)
O=NN(CCc1ccncc1)c1ccc(OCc2ccccc2)cc1	Lmaj promast 86
Fc1cnc(N2CCOCC2)nc1N1CCOCC1	none
CCOC(=O)c1c(/N=C/C2C(=O)CCCC2=O)sc2c1CCCC2	none
CCOCCCNCc1ccc(OCCC(C)C)c(OC)c1	Lmaj promast 85
Cc1nnc(N/N=C/c2cccc(OCc3ccc(Cl)c(Cl)c3)c2)n1N	Lmaj promast 73
O=[N+]([O-])c1cccnc1N1CCC(c2cc(-c3cccc(C(F)(F)F)c3)n[nH]2)CC1	none
Cc1ccc(S(=O)(=O)N(C)C)cc1NC(=O)Nc1c(-c2ccccc2)noc1C	none (no result: MT stabilizer, Lmaj promast)
CNCCC1Sc2ccccc2Oc2ccccc21 (stereo unspecified)	Lmaj promast 95
COc1ccccc1N1CCN(CC(=O)c2ccc3ccn(C(C)=O)c3c2)CC1	none (no result: bCat nuc transl)
COc1ccc2ccccc2c1CN1CCCC(CO)C1 (stereo unspecified)	none (no result: bCat nuc transl)
CCCCCCCC(=O)N/N=C(\C)c1ccc(N)cc1	none
Cc1ccc(NS(=O)(=O)c2cc(NC(=O)c3ccc4c(c3)NC(=O)CS4)ccc2Cl)c(C)c1	Lmaj promast 87
C=CCn1c(=O)c2ccc(C(=O)NCc3ccccc3)cc2n(Cc2ccccc2Cl)c1=O	Lmaj promast 56
CC(C)(C)C(=O)N1CCN(c2ccc([N+](=O)[O-])c(NCC3CCCO3)c2)CC1 (stereo unspecified)	none
O=[N+]([O-])c1ccc(NC(=S)N2CCc3ccccc3C2)cc1	none
CCOC(=O)C(CC)(CC)C(=O)/C=C/c1ccc(Br)cc1	Lmaj promast 83
Nc1nc2sc3c(c2c(=O)s1)CCCC3	none (no result: bCat nuc transl)
COC(=O)C1=C(C)N(Cc2ccccc2)C(=O)N[C@H]1c1cccs1	none (no result: MT stabilizer, Lmaj promast)
CCSc1nnc2nc3[nH]c4c(C)cccc4c3nn12	none
CC(=O)N1N=C(c2ccco2)CC1c1cccs1 (stereo unspecified)	none
Cc1ccc(S(=O)(=O)N2CCC(C(=O)N[C@@H](Cc3ccccc3)C(=O)O)CC2)cc1	Lmaj promast 54 (no result: bCat nuc transl)
COC(=O)N/N=C(\C)c1ccc(OC(F)F)cc1	none
Cc1cc(C(=O)COC(=O)c2ccc[nH]c2=O)c(C)n1-c1ccc(F)cc1	Lmaj promast 69
O=C(CSc1ccccc1)NCCSCc1ccccc1	none
CCCC(=O)Nc1ccc(Nc2ccccc2)cc1	Lmaj promast 63.6
C#CCn1cc(/C=N/NC(=O)COc2cccc3cccnc23)c2ccccc21	Lmaj promast 58
COc1ccc(C)cc1N/C(N)=N/c1nc(C)cc(C)n1	none
Cc1nn(-c2ccccc2)c(C)c1NC(=O)c1cccs1	MT stabilizer 41 (no result: bCat nuc transl)
CCOC(=O)c1c(NC(=O)c2nn(CC)cc2Br)c(C#N)cn1-c1ccccc1	none (no result: bCat nuc transl)
CCCCCCCn1c(=N)n(CC(O)c2ccco2)c2ccccc21 (stereo unspecified)	Lmaj promast 82
Cc1ccccc1NC(=S)N(CCCN1CCC(C)CC1)Cc1ccco1	none
CCOc1ccccc1-c1nc(C(N)=O)c2[nH]c(=O)n(-c3ccc(F)cc3)c2n1	none
CC1CCCN(S(=O)(=O)c2ccc(C(=O)Nc3nnc(-c4ccccn4)o3)cc2)C1 (stereo unspecified)	none
Cc1ccc(NC(=O)CSc2nc(-c3ccco3)cc(C(F)(F)F)n2)cc1C	MT stabilizer 49
Cc1nc2c(C)cccc2cc1C(=O)N/N=C/c1cccc([N+](=O)[O-])c1	MT stabilizer 20
CCN1C(=O)/C(=C/c2nc3ccccc3c(=O)n2-c2ccc(C)cc2)c2ccccc21	Lmaj promast 99
N#CC(c1ccc(F)cc1)c1ccc(C(=O)c2ccccc2)cc1 (stereo unspecified)	none (no result: bCat nuc transl)
COc1ccc(NC(=O)c2cc(-c3cc(C)cc(C)c3O)n[nH]2)cc1Cl	Lmaj promast 100
CC(C)(C)NCCOc1ccc2ccccc2c1	none
CN(C)C(=S)Nc1nc2ccccc2s1	none
COc1ccc2c(c1)c(C(=O)CN1CCC3(CC1)OCCO3)c(C)n2C	none
Cc1ccc(-n2c(C)cc(/C=N/NC(=O)c3ccc(CN4CCOCC4)cc3)c2C)cc1	Lmaj promast 53.1
O/N=C(/CCc1ccccc1)C1(O)CCCCC1	none (no result: bCat nuc transl)
CN(C)CCNC(=O)c1ccc(Sc2ccc(Br)cc2)c([N+](=O)[O-])c1	Lmaj promast 100 (no result: MT stabilizer)
CCOc1cc(CNc2ccc(N3CCCC3)cc2)cc(Cl)c1OC	none
COc1cccc(-c2nnc(NC(=O)c3ccc(S(=O)(=O)N4CC(C)OC(C)C4)cc3)o2)c1 (stereo unspecified)	Lmaj promast 99 (no result: HSV replic up, bCat nuc transl)
COc1ccc(C(=O)NCCc2nc3cc([N+](=O)[O-])ccc3n2C)cc1	none (no result: MT stabilizer, Lmaj promast)
CC(C)n1c(C(=O)OCC(=O)NCc2ccc3c(c2)OCO3)cc2sccc21	MT stabilizer 42
O=C1C2C3c4ccccc4C(c4ccccc43)C2C(=O)N1/N=C/c1cccc(O)c1 (stereo unspecified)	Lmaj promast 97
CCn1cc([N+](=O)[O-])c(C(=O)N2N=C(c3cccc4ccccc34)CC2c2ccccc2O)n1 (stereo unspecified)	Lmaj promast 74
CCC1Oc2ccc(C)cc2N(CC(=O)N(Cc2ccc3c(c2)OCO3)CC2CCCO2)C1=O (stereo unspecified)	none
CCOC(=O)c1c(C)nc2c(c1-c1ccccc1)C(=O)c1ccccc1-2	none
Cc1ccc2nc(Cl)c(C3CC(c4cccs4)=NN3C(=O)CCCC(=O)O)cc2c1 (stereo unspecified)	Lmaj promast 57
FC(F)(F)c1cccc(NC(=S)N2CCCCCC2)c1	none
C=CCN(Cc1nc(-c2cc(OC)ccc2OC)oc1C)C1CCS(=O)(=O)C1 (stereo unspecified)	none
Cn1c(C(=O)N2CCN(Cc3ccc4c(c3)OCO4)CC2)cc2sccc21	Lmaj promast 70
Nc1nc(N)c(Cc2ccc(Cl)cc2Cl)c(N)n1	Lmaj promast 63.7
COc1cnc(-c2ccccn2)nc1Sc1ccc(Cl)cc1	Lmaj promast 100.2
